# In ChEMBL document CHEMBL1134346, “Labeling and evaluation of N-[11C]methylated quinoline-2-carboxamides as potential radioligands for visualization of peripheral benzodiazepine receptors” (J Med Chem, 2001):
# Species on record: Rattus norvegicus
# Test: Tissue (spleen) distribution in Albino male CD rats after 90 minutes expressed as percent of injected dose per gram of organ.
# Format: ADME, organism-based
# Settings: in vivo, 1.5 h
row,I.D./g,Structure (SMILES)
1,1.06%,CCC(C)N(C)C(=O)c1nc2ccccc2c(-c2ccccc2)c1C (stereo not given)

# Species on record: Rattus norvegicus
# Test: Tissue (testicle) distribution in Albino male CD rats after 5 minutes expressed as percent of injected dose per gram of organ.
# Format: ADME, organism-based
# Settings: in vivo
# Outline: (§1)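 Male albino CD rats (225-250 g) received the 11C-labelled radioligand in saline by tail-vein injection. Three rats per time point were decapitated under light ether anaesthesia at 5, 15, 30, 60 or 90 min. Blood was collected heparinized and plasma separated by centrifugation. The pituitary was dissected from the brain. Lung, liver (three-lobe pieces) and right deltoid muscle were sampled, washed in cold saline, gamma-counted and weighed. Results are %I.D./g.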
row,I.D./g,Structure (SMILES)
1,0.06%,CCC(C)N(C)C(=O)c1nc2ccccc2c(-c2ccccc2)c1C (stereo not given)

# Species on record: Rattus norvegicus
# Test: Tissue (testicle) distribution in Albino male CD rats after 60 minutes expressed as percent of injected dose per gram of organ.
# Format: ADME, organism-based
# Settings: in vivo, 1 h
# Outline: as §1
row,I.D./g,Structure (SMILES)
1,0.09%,CCC(C)N(C)C(=O)c1nc2ccccc2c(-c2ccccc2)c1C (stereo not given)

# Species on record: Rattus norvegicus
# Test: Tissue (testicle) distribution in Albino male CD rats after 90 minutes expressed as percent of injected dose per gram of organ.
# Format: ADME, organism-based
# Settings: in vivo, 1.5 h
row,I.D./g,Structure (SMILES)
1,0.08%,CCC(C)N(C)C(=O)c1nc2ccccc2c(-c2ccccc2)c1C (stereo not given)

# Species on record: Rattus norvegicus
# Test: Tissue (kidney) distribution in Albino male CD rats after 30 minutes expressed as percent of injected dose per gram of organ.
# Format: ADME, organism-based
# Settings: in vivo, 0.5 h
# Outline: (§2)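 Radioligand given in saline into tail vein of male albino CD rats (225-250 g); 100-200 µCi per animal, 1-2 Ci/µmol at injection depending on radioligand. Three rats per time point were decapitated under light ether anaesthesia. Blood, plasma, brain regions and washed organs were weighed and gamma-counted. Uptake is %I.D./g tissue, mean ± SD.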
row,I.D./g,Structure (SMILES)
1,0.77%,CCC(C)N(C)C(=O)c1nc2ccccc2c(-c2ccccc2)c1C (stereo not given)

# Species on record: Rattus norvegicus
# Test: Tissue (kidney) distribution in Albino male CD rats after 5 minutes expressed as percent of injected dose per gram of organ.
# Format: ADME, organism-based
# Settings: in vivo
# Outline: as §2
row,I.D./g,Structure (SMILES)
1,0.59%,CCC(C)N(C)C(=O)c1nc2ccccc2c(-c2ccccc2)c1C (stereo not given)

# Species on record: Rattus norvegicus
# Test: Tissue (kidney) distribution in Albino male CD rats after 60 minutes expressed as percent of injected dose per gram of organ.
# Format: ADME, organism-based
# Settings: in vivo, 1 h
# Outline: as §2
row,I.D./g,Structure (SMILES)
1,0.78%,CCC(C)N(C)C(=O)c1nc2ccccc2c(-c2ccccc2)c1C (stereo not given)

# Species on record: Rattus norvegicus
# Test: Tissue (kidney) distribution in Albino male CD rats after 90 minutes expressed as percent of injected dose per gram of organ.
# Format: ADME, organism-based
# Settings: in vivo, 1.5 h
# Outline: as §2
row,I.D./g,Structure (SMILES)
1,0.73%,CCC(C)N(C)C(=O)c1nc2ccccc2c(-c2ccccc2)c1C (stereo not given)

# Species on record: Rattus norvegicus
# Test: Tissue (liver) concentration of radioactivity at 30 min post-injection into Albino male CD rats with vehicle.
# Format: ADME, organism-based
# Settings: in vivo, 0.5 h
# Outline: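 Separate groups of five rats received tail-vein PK 11195 (1.4-1.6 mg; 5 mg/kg) in 30 µL DMSO:EtOH 1:1, or vehicle alone, immediately before iv radioligand (90-170 µCi in saline, 0.9-1 Ci/µmol). Rats were decapitated at 30 min and tissues gamma-counted; values are %I.D./g.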
row,I.D./g,Structure (SMILES)
1,0.3%,CCC(C)N(C)C(=O)c1nc2ccccc2c(-c2ccccc2)c1C (stereo not given)

# Species on record: Rattus norvegicus
# Test: Tissue (liver) distribution in Albino male CD rats after 60 minutes expressed as percent of injected dose per gram of organ.
# Format: ADME, organism-based
# Settings: in vivo, 1 h
# Outline: as §1
row,I.D./g,Structure (SMILES)
1,0.32%,CCC(C)N(C)C(=O)c1nc2ccccc2c(-c2ccccc2)c1C (stereo not given)

# Species on record: Rattus norvegicus
# Test: Tissue (lung) distribution in Albino male CD rats after 30 minutes expressed as percent of injected dose per gram of organ.
# Format: ADME, organism-based
# Settings: in vivo, 0.5 h
# Outline: as §1
row,I.D./g,Structure (SMILES)
1,2.34%,CCC(C)N(C)C(=O)c1nc2ccccc2c(-c2ccccc2)c1C (stereo not given)

# Species on record: Rattus norvegicus
# Test: Tissue (lung) distribution in Albino male CD rats after 60 minutes expressed as percent of injected dose per gram of organ.
# Format: ADME, organism-based
# Settings: in vivo, 1 h
# Outline: as §1
row,I.D./g,Structure (SMILES)
1,1.33%,CCC(C)N(C)C(=O)c1nc2ccccc2c(-c2ccccc2)c1C (stereo not given)

# Species on record: Rattus norvegicus
# Test: Tissue (lung) distribution in Albino male CD rats after 90 minutes expressed as percent of injected dose per gram of organ.
# Format: ADME, organism-based
# Settings: in vivo, 1.5 h
# Outline: as §1
row,I.D./g,Structure (SMILES)
1,1.27%,CCC(C)N(C)C(=O)c1nc2ccccc2c(-c2ccccc2)c1C (stereo not given)

# Species on record: Rattus norvegicus
# Test: Tissue (blood) distribution in Albino male CD rats after 15 minutes expressed as percent of injected dose per gram of organ.
# Format: ADME, organism-based
# Settings: in vivo, 0.25 h
# Outline: as §2
row,I.D./g,Structure (SMILES)
1,0.08%,CCC(C)N(C)C(=O)c1nc2ccccc2c(-c2ccccc2)c1C (stereo not given)

# Species on record: Rattus norvegicus
# Test: Tissue (blood) distribution in Albino male CD rats after 60 minutes expressed as percent of injected dose per gram of organ.
# Format: ADME, organism-based
# Settings: in vivo, 1 h
# Outline: as §2
row,I.D./g,Structure (SMILES)
1,0.03%,CCC(C)N(C)C(=O)c1nc2ccccc2c(-c2ccccc2)c1C (stereo not given)

# Species on record: Rattus norvegicus
# Test: Tissue (adrenal gland) distribution in Albino male CD rats after 15 minutes expressed as percent of injected dose per gram of organ.
# Format: ADME, organism-based
# Settings: in vivo, 0.25 h
# Outline: as §2
row,I.D./g,Structure (SMILES)
1,1.38%,CCC(C)N(C)C(=O)c1nc2ccccc2c(-c2ccccc2)c1C (stereo not given)

# Species on record: Rattus norvegicus
# Test: Tissue (adrenal gland) distribution in Albino male CD rats after 30 minutes expressed as percent of injected dose per gram of organ.
# Format: ADME, organism-based
# Settings: in vivo, 0.5 h
# Outline: as §2
row,I.D./g,Structure (SMILES)
1,2.54%,CCC(C)N(C)C(=O)c1nc2ccccc2c(-c2ccccc2)c1C (stereo not given)

# Species on record: Rattus norvegicus
# Test: Tissue (adrenal gland) distribution in Albino male CD rats after 5 minutes expressed as percent of injected dose per gram of organ.
# Format: ADME, organism-based
# Settings: in vivo
# Outline: as §2
row,I.D./g,Structure (SMILES)
1,1.32%,CCC(C)N(C)C(=O)c1nc2ccccc2c(-c2ccccc2)c1C (stereo not given)

# Species on record: Rattus norvegicus
# Test: Tissue (spleen) distribution in Albino male CD rats after 15 minutes expressed as percent of injected dose per gram of organ.
# Format: ADME, organism-based
# Settings: in vivo, 0.25 h
row,I.D./g,Structure (SMILES)
1,0.92%,CCC(C)N(C)C(=O)c1nc2ccccc2c(-c2ccccc2)c1C (stereo not given)

# Species on record: Rattus norvegicus
# Test: Tissue (muscle) concentration of radioactivity at 30 min post-injection into Albino male CD rats with vehicle.
# Format: ADME, organism-based
# Settings: in vivo, 0.5 h
# Outline: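 Blocking study in male albino CD rats, five per group. Immediately before the 11C radioligand (in saline, i.v. tail vein), rats received 30 µL tail-vein PK 11195 (5 mg/kg; 1.4-1.6 mg) in DMSO:EtOH 1:1, or vehicle. Rats were decapitated at 30 min. Tissues were dissected, washed, gamma-counted and weighed as in the biodistribution study. Results are %I.D./g.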
row,I.D./g,Structure (SMILES)
1,0.09%,CCC(C)N(C)C(=O)c1nc2ccccc2c(-c2ccccc2)c1C (stereo not given)
